Measured values collected from several papers.
Protocols differ between the studies behind these lines.
Target: Myosin light chain kinase, smooth muscle (MYLK, Homo sapiens, UniProt Q15746)

SMILES | test | conditions | measurement | value
O=c1[nH]c2ccccc2n1C1CCN(Cc2ccc(-c3[nH]c4cc5ncnc5cc4nc3-c3ccccc3)cc2)CC1 | cell-free assay | 0.5 µM | remaining signal | 104%
Cn1cncc1[C@](O)(COc1ccc(C#N)cc1-c1ccc(OC(F)(F)F)cc1)c1ccc(C#N)cc1 | cell-free assay, competition with immobilised ligand | 1 µM | remaining binding | 88%
Nc1ncc(-c2nc(N3CCOCC3)nc(N3CCOCC3)n2)c(C(F)F)n1 | binding, competition with immobilised ligand | 10 µM | remaining binding | 78%
C#Cc1n[nH]c2c(-c3cn([C@@H](C)c4ccccn4)c(=O)[nH]c3=O)cc(F)cc12 | enzyme activity, inhibitor | 0.1 µM | inhibition | 1.4%
COc1ncccc1-c1cnn2ccc(N3CCN(C(=O)OC(C)C)CC3)nc12 | binding, competition with immobilised ligand | 1 µM | remaining binding | 85%
CC(C)(C)c1cc(C=C(C#N)C#N)cc(Br)c1O | enzyme activity, inhibitor | 0.5 µM | remaining activity | 90.6%
C#Cc1n[nH]c2c(-c3cn([C@@H](C)c4ccccc4)c(=O)[nH]c3=O)cc(F)cc12 | enzyme activity, inhibitor | 0.1 µM | inhibition | -0.2%
Cc1nn(C)cc1-c1nc2c(N3CCN(Cc4ccc(Cl)cc4)CC3)c(Cl)cnc2[nH]1 | binding, competition with immobilised ligand | 1 µM | remaining binding | 89%
Cn1cc(-c2cccc(N3CCc4c(sc5c4CC(C)(C)C5)C3=O)c2CO)cc(Nc2ccncn2)c1=O | enzyme activity, inhibitor | 1 µM | inhibition | -4%
